Measured values: ChEMBL document CHEMBL4184251, “Potentiation of the activity of β-lactam antibiotics by farnesol and its derivatives” (Bioorg Med Chem Lett, 2018)
Converted amounts (≈) assume the structure as drawn.

What was measured:
[1] = tested on: Staphylococcus aureus; assay: Potentiation of oxacillin-induced antimicrobial activity against methicillin-resistant Staphylococcus aureus NRS70 at 256 ug/ml (reference value: oxacillin alone MIC = 32 ug/ml); type: functional
[2] = tested on: Staphylococcus aureus; assay: Potentiation of ampicillin-induced antimicrobial activity against methicillin-susceptible Staphylococcus aureus ATCC 29213 at 256 ug/ml relative to ampicillin alone; type: functional
[3] = tested on: Staphylococcus aureus; assay: Antimicrobial activity against methicillin-susceptible Staphylococcus aureus ATCC 29213 by micro-dilution method; type: functional
Procedure, shortened: (§1)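 Broth microdilution MIC in cation-adjusted Mueller-Hinton II medium supplemented with 1% Tween-80 (CAMHB-T), needed to disperse the farnesol-type compounds. Compounds tested from 2 to 2048 μg/mL.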

[4] = tested on: Staphylococcus aureus; assay: Potentiation of ampicillin-induced antimicrobial activity against methicillin-resistant Staphylococcus aureus NRS70 at 256 ug/ml (reference value: ampicillin alone MIC = 16 ug/ml); type: functional
[5] = tested on: Staphylococcus aureus; assay: Potentiation of ampicillin-induced antimicrobial activity against methicillin-resistant Staphylococcus aureus NRS100 at 256 ug/ml (reference value: ampicillin alone MIC = 16 ug/ml); type: functional
[6] = tested on: Staphylococcus aureus; assay: Antimicrobial activity against methicillin-resistant Staphylococcus aureus NRS70 by micro-dilution method; type: functional; procedure, shortened: as §1
[7] = tested on: Staphylococcus aureus; assay: Potentiation of ampicillin-induced antimicrobial activity against methicillin-susceptible Staphylococcus aureus ATCC 29213 at 256 ug/ml (reference value: ampicillin alone MIC = 0.5 ug/ml); type: functional
[8] = tested on: Staphylococcus aureus; assay: Potentiation of oxacillin-induced antimicrobial activity against methicillin-resistant Staphylococcus aureus NRS70 at 256 ug/ml by checkerboard assay; type: functional
Procedure, shortened: (§2)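 Checkerboard combination of oxacillin with the farnesol-type compound. Synergy scored by the fractional inhibitory concentration index (FICI).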

[9] = tested on: Staphylococcus aureus; assay: Potentiation of ampicillin-induced antimicrobial activity against methicillin-resistant Staphylococcus aureus NRS70 at 256 ug/ml relative to ampicillin alone; type: functional
[10] = tested on: Staphylococcus aureus; assay: Potentiation of ampicillin-induced antimicrobial activity against methicillin-resistant Staphylococcus aureus NRS123 at 256 ug/ml relative to ampicillin alone; type: functional
[11] = tested on: Staphylococcus aureus; assay: Antimicrobial activity against methicillin-resistant Staphylococcus aureus NRS100 by micro-dilution method; type: functional; procedure, shortened: as §1
[12] = tested on: Staphylococcus aureus; assay: Potentiation of oxacillin-induced antimicrobial activity against methicillin-resistant Staphylococcus aureus NRS123 at 256 ug/ml relative to oxacillin alone; type: functional
[13] = tested on: Staphylococcus aureus; assay: Potentiation of ampicillin-induced antimicrobial activity against methicillin-resistant Staphylococcus aureus NRS123 at 256 ug/ml (reference value: ampicillin alone MIC = 12 ug/ml); type: functional
[14] = tested on: Staphylococcus aureus; assay: Antimicrobial activity against methicillin-resistant Staphylococcus aureus NRS123 by micro-dilution method; type: functional; procedure, shortened: as §1
[15] = tested on: Staphylococcus aureus; assay: Potentiation of oxacillin-induced antimicrobial activity against methicillin-resistant Staphylococcus aureus NRS123 at 256 ug/ml (reference value: oxacillin alone MIC = 24 ug/ml); type: functional
[16] = tested on: Staphylococcus aureus; assay: Potentiation of ampicillin-induced antimicrobial activity against methicillin-resistant Staphylococcus aureus NRS100 at 256 ug/ml relative to ampicillin alone; type: functional
[17] = tested on: Staphylococcus aureus; assay: Potentiation of oxacillin-induced antimicrobial activity against methicillin-resistant Staphylococcus aureus NRS100 at 256 ug/ml relative to oxacillin alone; type: functional
[18] = tested on: Staphylococcus aureus; assay: Potentiation of oxacillin-induced antimicrobial activity against methicillin-resistant Staphylococcus aureus NRS70 at 256 ug/ml relative to oxacillin alone; type: functional
[19] = Solubility in aqueous solution; type: physicochemical; details: buffer
[20] = tested on: Staphylococcus aureus; assay: Potentiation of oxacillin-induced antimicrobial activity against methicillin-resistant Staphylococcus aureus NRS100 at 256 ug/ml by checkerboard assay; type: functional; procedure, shortened: as §2
[21] = tested on: Staphylococcus aureus; assay: Potentiation of oxacillin-induced antimicrobial activity against methicillin-susceptible Staphylococcus aureus ATCC 29213 at 256 ug/ml relative to oxacillin alone; type: functional
[22] = tested on: Staphylococcus aureus; assay: Potentiation of oxacillin-induced antimicrobial activity against methicillin-susceptible Staphylococcus aureus ATCC 29213 at 256 ug/ml (reference value: oxacillin alone MIC = 0.4 ug/ml); type: functional
[23] = tested on: Staphylococcus aureus; assay: Potentiation of oxacillin-induced antimicrobial activity against methicillin-resistant Staphylococcus aureus NRS100 at 256 ug/ml (reference value: oxacillin alone MIC = >256 ug/ml); type: functional
[24] = tested on: Staphylococcus aureus; assay: Potentiation of oxacillin-induced antimicrobial activity against methicillin-resistant Staphylococcus aureus NRS70 relative to untreated oxacillin alone; type: functional
[25] = tested on: Staphylococcus aureus; assay: Potentiation of ampicillin-induced antimicrobial activity against methicillin-resistant Staphylococcus aureus NRS123 at 1000 ug/ml (reference value: ampicillin alone MIC = 12 ug/ml); type: functional
[26] = tested on: Staphylococcus aureus; assay: Potentiation of oxacillin-induced antimicrobial activity against methicillin-resistant Staphylococcus aureus NRS70 at 1000 ug/ml by checkerboard assay; type: functional; procedure, shortened: as §2
[27] = tested on: Staphylococcus aureus; assay: Potentiation of oxacillin-induced antimicrobial activity against methicillin-resistant Staphylococcus aureus NRS100 at 1000 ug/ml (reference value: oxacillin alone MIC = >256 ug/ml); type: functional
[28] = tested on: Staphylococcus aureus; assay: Potentiation of ampicillin-induced antimicrobial activity against methicillin-resistant Staphylococcus aureus NRS123 at 1000 ug/ml relative to ampicillin alone; type: functional
[29] = tested on: Staphylococcus aureus; assay: Potentiation of oxacillin-induced antimicrobial activity against methicillin-susceptible Staphylococcus aureus ATCC 29213 at 1000 ug/ml relative to oxacillin alone; type: functional
[30] = tested on: Staphylococcus aureus; assay: Potentiation of oxacillin-induced antimicrobial activity against methicillin-resistant Staphylococcus aureus NRS123 at 1000 ug/ml relative to oxacillin alone; type: functional
[31] = tested on: Staphylococcus aureus; assay: Potentiation of ampicillin-induced antimicrobial activity against methicillin-resistant Staphylococcus aureus NRS70 at 1000 ug/ml relative to ampicillin alone; type: functional
[32] = tested on: Staphylococcus aureus; assay: Potentiation of ampicillin-induced antimicrobial activity against methicillin-resistant Staphylococcus aureus NRS100 at 1000 ug/ml relative to ampicillin alone; type: functional
[33] = tested on: Staphylococcus aureus; assay: Potentiation of oxacillin-induced antimicrobial activity against methicillin-resistant Staphylococcus aureus NRS100 at 1000 ug/ml by checkerboard assay; type: functional; procedure, shortened: as §2
[34] = tested on: Staphylococcus aureus; assay: Potentiation of oxacillin-induced antimicrobial activity against methicillin-resistant Staphylococcus aureus NRS70 at 1000 ug/ml (reference value: oxacillin alone MIC = 32 ug/ml); type: functional
[35] = tested on: Staphylococcus aureus; assay: Potentiation of ampicillin-induced antimicrobial activity against methicillin-susceptible Staphylococcus aureus ATCC 29213 at 1000 ug/ml (reference value: ampicillin alone MIC = 0.5 ug/ml); type: functional
[36] = tested on: Staphylococcus aureus; assay: Potentiation of ampicillin-induced antimicrobial activity against methicillin-resistant Staphylococcus aureus NRS70 relative to untreated ampicillin alone; type: functional
[37] = tested on: Staphylococcus aureus; assay: Potentiation of oxacillin-induced antimicrobial activity against methicillin-resistant Staphylococcus aureus NRS123 at 1000 ug/ml (reference value: oxacillin alone MIC = 24 ug/ml); type: functional
[38] = tested on: Staphylococcus aureus; assay: Potentiation of oxacillin-induced antimicrobial activity against methicillin-susceptible Staphylococcus aureus ATCC 29213 at 1000 ug/ml (reference value: oxacillin alone MIC = 0.4 ug/ml); type: functional
[39] = tested on: Staphylococcus aureus; assay: Potentiation of oxacillin-induced antimicrobial activity against methicillin-resistant Staphylococcus aureus NRS100 relative to untreated oxacillin alone; type: functional
[40] = tested on: Staphylococcus aureus; assay: Potentiation of ampicillin-induced antimicrobial activity against methicillin-resistant Staphylococcus aureus NRS100 relative to untreated ampicillin alone; type: functional
[41] = tested on: Staphylococcus aureus; assay: Potentiation of ampicillin-induced antimicrobial activity against methicillin-resistant Staphylococcus aureus NRS100 at 1000 ug/ml (reference value: ampicillin alone MIC = 16 ug/ml); type: functional
[42] = tested on: Staphylococcus aureus; assay: Potentiation of oxacillin-induced antimicrobial activity against methicillin-resistant Staphylococcus aureus NRS100 at 1000 ug/ml relative to oxacillin alone; type: functional
[43] = tested on: Staphylococcus aureus; assay: Potentiation of oxacillin-induced antimicrobial activity against methicillin-resistant Staphylococcus aureus NRS70 at 1000 ug/ml relative to oxacillin alone; type: functional
[44] = tested on: Staphylococcus aureus; assay: Potentiation of ampicillin-induced antimicrobial activity against methicillin-susceptible Staphylococcus aureus ATCC 29213 at 1000 ug/ml relative to ampicillin alone; type: functional
[45] = tested on: Staphylococcus aureus; assay: Potentiation of ampicillin-induced antimicrobial activity against methicillin-resistant Staphylococcus aureus NRS70 at 1000 ug/ml (reference value: ampicillin alone MIC = 16 ug/ml); type: functional

CC(C)=CCC/C(C)=C/CC/C(C)=C/CNP(O)(O)=S
MIC [1]: 1 µg/mL | fold change (FC) [2]: 1 | MIC [3]: 512 µg/mL (≈ 1.61 mM) | MIC [4]: 6 µg/mL | MIC [5]: 3 µg/mL | MIC [6]: 512 µg/mL (≈ 1.61 mM) | MIC [7]: 0.5 µg/mL | fractional inhibitory concentration index (FICI) [8]: 0.53 - 1.13 | fold change (FC) [9]: 2.7 | fold change (FC) [10]: 1.5 | MIC [11]: 512 µg/mL (≈ 1.61 mM) | fold change (FC) [12]: 1.5 | MIC [13]: 8 µg/mL | MIC [14]: 512 µg/mL (≈ 1.61 mM) | MIC [15]: 16 µg/mL | fold change (FC) [16]: 5.3 | fold change (FC) [17]: >128 | fold change (FC) [18]: 32 | solubility [19]: Soluble | fractional inhibitory concentration index (FICI) [20]: 0.53 - 1.13 | fold change (FC) [21]: 1 | MIC [22]: 0.4 µg/mL | MIC [23]: 2 µg/mL

CC(C)=CCC/C(C)=C/CC/C(C)=C/CO [FARNESOL]
fold change (FC) [24]: 96 | MIC [25]: 3 µg/mL | fractional inhibitory concentration index (FICI) [26]: 0.53 - 1.13 | MIC [3]: 2050 µg/mL (≈ 9.21 mM) | MIC [27]: 8 µg/mL | fold change (FC) [28]: 4 | fold change (FC) [29]: 0.8 | MIC [6]: 2050 µg/mL (≈ 9.21 mM) | fold change (FC) [30]: 12 | fold change (FC) [31]: 4 | fold change (FC) [32]: 4 | fractional inhibitory concentration index (FICI) [33]: 0.53 - 1.13 | MIC [34]: 12 µg/mL | MIC [35]: 0.5 µg/mL | fold change (FC) [36]: 256 | MIC [37]: 2 µg/mL | MIC [38]: 0.5 µg/mL | MIC [11]: 2050 µg/mL (≈ 9.21 mM) | fold change (FC) [39]: >64 | fold change (FC) [40]: 24 | MIC [41]: 4 µg/mL | MIC [14]: 2050 µg/mL (≈ 9.21 mM) | fold change (FC) [42]: >32 | fold change (FC) [43]: 2.7 | fold change (FC) [44]: 1 | MIC [45]: 4 µg/mL
